Laboratory results published in ChEMBL document CHEMBL1828552, “Synthesis and studies of novel 2-(4-cyano-3-trifluoromethylphenyl amino)-4-(quinoline-4-yloxy)-6-(piperazinyl/piperidinyl)-s-triazines as potential antimicrobial, antimycobacterial and anticancer agents” (2011).
Converted amounts (≈) assume the structure as drawn.

What follows are compounds tested on Escherichia coli (assay: Antibacterial activity against 10^5 CFU/mL Escherichia coli MTCC 739 after 24 hrs by agar streak dilution method). Settings: MTCC 739, 24 h.
Assay type: functional
Summary of the method: (§1)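 Agar streak dilution. Stock 100 µg/mL in DMSO; graded amounts were mixed into molten nutrient agar and poured at 4–5 mm depth. Plates carried serial dilutions over […]. About 10⁵ CFU/mL of each bacterium was applied, and plates were incubated at 37 ± 1 °C for 24 h. MIC was read from the dilution series.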

| SMILES | MIC [µg/mL] |
| --- | --- |
| N#Cc1ccc(Nc2nc(Oc3ccnc4ccccc34)nc(N3CCN(c4ccccn4)CC3)n2)cc1C(F)(F)F | 100 (≈ 176 µM) |

These compounds were tested on Klebsiella pneumoniae (assay: Antibacterial activity against 10^5 CFU/mL Klebsiella pneumoniae MTCC 109 after 24 hrs by agar streak dilution method). Settings: MTCC 109, 24 h.
Assay type: functional
Summary of the method: as §1

| SMILES | MIC [µg/mL] |
| --- | --- |
| N#Cc1ccc(Nc2nc(Oc3ccnc4ccccc34)nc(N3CCN(c4ccccn4)CC3)n2)cc1C(F)(F)F | 100 (≈ 176 µM) |

These compounds were tested on Proteus vulgaris (assay: Antibacterial activity against 10^5 CFU/mL Proteus vulgaris MTCC 1771 after 24 hrs by disc diffusion technique). Settings: not given.
Assay type: functional
Summary of the method: (§2)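 Disc diffusion on Mueller–Hinton agar poured 5 mm deep. The surface was swabbed with a 10⁵ CFU/mL […] suspension. Filter-paper discs 6.25 mm in diameter were soaked in compound in DMSO and placed on the agar. Plates were incubated 24 h at 37 ± 1 °C, and the inhibition zone was measured in mm. A DMSO disc served as blank.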

| SMILES | inhibition zone (IZ) [mm] |
| --- | --- |
| N#Cc1ccc(Nc2nc(Oc3ccnc4ccccc34)nc(N3CCN(c4ccccn4)CC3)n2)cc1C(F)(F)F | 16 |

Each compound was assayed on Aspergillus niger (assay: Antifungal activity against 10^5 CFU/mL Aspergillus niger MTCC 282 after 48 hrs by disc diffusion technique). Settings: not given.
Assay type: functional

| SMILES | inhibition zone (IZ) [mm] |
| --- | --- |
| N#Cc1ccc(Nc2nc(Oc3ccnc4ccccc34)nc(N3CCN(c4ccccn4)CC3)n2)cc1C(F)(F)F | <10 |

What follows are compounds tested on Aspergillus niger (assay: Antifungal activity against 10^5 CFU/mL Aspergillus niger MTCC 282 after 48 hrs by agar streak dilution method). Settings: MTCC 282, 48 h.
Assay type: functional
Summary of the method: (§3)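 Agar streak dilution for fungi. Stock 100 µg/mL in DMSO; graded amounts were mixed into molten Sabouraud dextrose agar and poured at 4–5 mm depth. Serial dilutions ran over […]. About 10⁵ CFU/mL inoculum was applied, with incubation at 37 ± 1 °C for 48 h. MIC was read from the dilution series.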

| SMILES | MIC [µg/mL] |
| --- | --- |
| N#Cc1ccc(Nc2nc(Oc3ccnc4ccccc34)nc(N3CCN(c4ccccn4)CC3)n2)cc1C(F)(F)F | 100 (≈ 176 µM) |

The compounds below were run on Bacillus cereus (assay: Antibacterial activity against 10^5 CFU/mL Bacillus cereus MTCC 619 after 24 hrs by agar streak dilution method). Settings: MTCC 619, 24 h.
Assay type: functional
Summary of the method: as §1

| SMILES | MIC [µg/mL] |
| --- | --- |
| N#Cc1ccc(Nc2nc(Oc3ccnc4ccccc34)nc(N3CCN(c4ccccn4)CC3)n2)cc1C(F)(F)F | 100 (≈ 176 µM) |

What follows are compounds tested on Pseudomonas aeruginosa (assay: Antibacterial activity against 10^5 CFU/mL Pseudomonas aeruginosa MTCC 741 after 24 hrs by agar streak dilution method). Settings: MTCC 741, 24 h.
Assay type: functional
Summary of the method: as §1

| SMILES | MIC [µg/mL] |
| --- | --- |
| N#Cc1ccc(Nc2nc(Oc3ccnc4ccccc34)nc(N3CCN(c4ccccn4)CC3)n2)cc1C(F)(F)F | 100 (≈ 176 µM) |

Each compound was assayed on Shigella flexneri (assay: Antibacterial activity against 10^5 CFU/mL Shigella flexneri MTCC 1457 after 24 hrs by agar streak dilution method). Settings: MTCC 1457, 24 h.
Assay type: functional
Summary of the method: as §1

| SMILES | MIC [µg/mL] |
| --- | --- |
| N#Cc1ccc(Nc2nc(Oc3ccnc4ccccc34)nc(N3CCN(c4ccccn4)CC3)n2)cc1C(F)(F)F | 100 (≈ 176 µM) |

The compounds below were run on Bacillus cereus (assay: Antibacterial activity against 10^5 CFU/mL Bacillus cereus MTCC 619 after 24 hrs by disc diffusion technique). Settings: not given.
Assay type: functional
Summary of the method: as §2

| SMILES | inhibition zone (IZ) [mm] |
| --- | --- |
| N#Cc1ccc(Nc2nc(Oc3ccnc4ccccc34)nc(N3CCN(c4ccccn4)CC3)n2)cc1C(F)(F)F | 19 |

Each compound was assayed on DU-145 (assay: Cytotoxicity against […] human DU145 cells after 48 hrs by SRB assay). Settings: DU-145, 48 h.
Assay type: functional
Summary of the method: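 SRB assay in DU-145 cells grown in RPMI 1640 with 10% FBS and 2 mM L-glutamine. Cells were plated and held 24 h before addition of four 10-fold concentrations. After 48 h, cells were TCA-fixed, stained with 0.4% SRB and read at 540 nm. GI50, TGI and LC50 were derived against time-zero and control wells; each value is the mean of three experiments.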

| SMILES | GI50 [µM] | LC50 (concentration giving 50% net cell kill relative to time zero) [µM] | TGI [µM] |
| --- | --- | --- | --- |
| N#Cc1ccc(Nc2nc(Oc3ccnc4ccccc34)nc(N3CCN(c4ccccn4)CC3)n2)cc1C(F)(F)F | 85.9 | > 100 | > 100 |

These compounds were tested on Aspergillus clavatus (assay: Antifungal activity against 10^5 CFU/mL Aspergillus clavatus MTCC 1323 after 48 hrs by agar streak dilution method). Settings: MTCC 1323, 48 h.
Assay type: functional
Summary of the method: as §3

| SMILES | MIC [µg/mL] |
| --- | --- |
| N#Cc1ccc(Nc2nc(Oc3ccnc4ccccc34)nc(N3CCN(c4ccccn4)CC3)n2)cc1C(F)(F)F | 100 (≈ 176 µM) |

What follows are compounds tested on Salmonella typhi (assay: Antibacterial activity against 10^5 CFU/mL Salmonella typhi MTCC 733 after 24 hrs by agar streak dilution method). Settings: Salmonella enterica, MTCC 733, 24 h.
Assay type: functional, Salmonella enterica subsp. enterica serovar Typhi

| SMILES | MIC [µg/mL] |
| --- | --- |
| N#Cc1ccc(Nc2nc(Oc3ccnc4ccccc34)nc(N3CCN(c4ccccn4)CC3)n2)cc1C(F)(F)F | 100 (≈ 176 µM) |

Each compound was assayed on Proteus vulgaris (assay: Antibacterial activity against 10^5 CFU/mL Proteus vulgaris MTCC 1771 after 24 hrs by agar streak dilution method). Settings: MTCC 1771, 24 h.
Assay type: functional
Summary of the method: as §1

| SMILES | MIC [µg/mL] |
| --- | --- |
| N#Cc1ccc(Nc2nc(Oc3ccnc4ccccc34)nc(N3CCN(c4ccccn4)CC3)n2)cc1C(F)(F)F | 100 (≈ 176 µM) |

These compounds were tested on Pseudomonas aeruginosa (assay: Antibacterial activity against 10^5 CFU/mL Pseudomonas aeruginosa MTCC 741 after 24 hrs by disc diffusion technique). Settings: not given.
Assay type: functional
Summary of the method: as §2

| SMILES | inhibition zone (IZ) [mm] |
| --- | --- |
| N#Cc1ccc(Nc2nc(Oc3ccnc4ccccc34)nc(N3CCN(c4ccccn4)CC3)n2)cc1C(F)(F)F | 16 |

These compounds were tested on Aspergillus fumigatus (assay: Antifungal activity against 10^5 CFU/mL Aspergillus fumigatus MTCC 343 after 48 hrs by agar streak dilution method). Settings: MTCC 343, 48 h.
Assay type: functional
Summary of the method: as §3

| SMILES | MIC [µg/mL] |
| --- | --- |
| N#Cc1ccc(Nc2nc(Oc3ccnc4ccccc34)nc(N3CCN(c4ccccn4)CC3)n2)cc1C(F)(F)F | 100 (≈ 176 µM) |

What follows are compounds tested on Salmonella typhi (assay: Antibacterial activity against 10^5 CFU/mL Salmonella typhi MTCC 733 after 24 hrs by disc diffusion technique). Settings: not given.
Assay type: functional, Salmonella enterica subsp. enterica serovar Typhi
Summary of the method: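 Disc diffusion. Mueller-Hinton agar autoclaved 120 °C 30 min, poured 5 mm deep. Surface swabbed with 10⁵ CFU/mL suspension […]. 6.25 mm filter-paper discs soaked in compound in DMSO; DMSO-only disc as blank. Incubated 37 ± 1 °C, 24 h for bacteria or 48 h for fungi. Ciprofloxacin and ketoconazole discs as reference drugs. Inhibition zone measured in mm.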

| SMILES | inhibition zone (IZ) [mm] |
| --- | --- |
| N#Cc1ccc(Nc2nc(Oc3ccnc4ccccc34)nc(N3CCN(c4ccccn4)CC3)n2)cc1C(F)(F)F | 15 |

Each compound was assayed on Aspergillus fumigatus (assay: Antifungal activity against 10^5 CFU/mL Aspergillus fumigatus MTCC 343 after 48 hrs by disc diffusion technique). Settings: not given.
Assay type: functional

| SMILES | inhibition zone (IZ) [mm] |
| --- | --- |
| N#Cc1ccc(Nc2nc(Oc3ccnc4ccccc34)nc(N3CCN(c4ccccn4)CC3)n2)cc1C(F)(F)F | 12 |

These compounds were tested on Aspergillus clavatus (assay: Antifungal activity against 10^5 CFU/mL Aspergillus clavatus MTCC 1323 after 48 hrs by disc diffusion technique). Settings: not given.
Assay type: functional

| SMILES | inhibition zone (IZ) [mm] |
| --- | --- |
| N#Cc1ccc(Nc2nc(Oc3ccnc4ccccc34)nc(N3CCN(c4ccccn4)CC3)n2)cc1C(F)(F)F | <10 |

The compounds below were run on Klebsiella pneumoniae (assay: Antibacterial activity against 10^5 CFU/mL Klebsiella pneumoniae MTCC 109 after 24 hrs by disc diffusion technique). Settings: not given.
Assay type: functional
Summary of the method: as §2

| SMILES | inhibition zone (IZ) [mm] |
| --- | --- |
| N#Cc1ccc(Nc2nc(Oc3ccnc4ccccc34)nc(N3CCN(c4ccccn4)CC3)n2)cc1C(F)(F)F | 17 |

What follows are compounds tested on Escherichia coli (assay: Antibacterial activity against 10^5 CFU/mL Escherichia coli MTCC 739 after 24 hrs by disc diffusion technique). Settings: not given.
Assay type: functional
Summary of the method: as §2

| SMILES | inhibition zone (IZ) [mm] |
| --- | --- |
| N#Cc1ccc(Nc2nc(Oc3ccnc4ccccc34)nc(N3CCN(c4ccccn4)CC3)n2)cc1C(F)(F)F | 19 |

These compounds were tested on Staphylococcus aureus (assay: Antibacterial activity against 10^5 CFU/mL Staphylococcus aureus MTCC 96 after 24 hrs by disc diffusion technique). Settings: not given.
Assay type: functional
Summary of the method: as §2

| SMILES | inhibition zone (IZ) [mm] |
| --- | --- |
| N#Cc1ccc(Nc2nc(Oc3ccnc4ccccc34)nc(N3CCN(c4ccccn4)CC3)n2)cc1C(F)(F)F | 21 |

The compounds below were run on Shigella flexneri (assay: Antibacterial activity against 10^5 CFU/mL Shigella flexneri MTCC 1457 after 24 hrs by disc diffusion technique). Settings: not given.
Assay type: functional
Summary of the method: as §2

| SMILES | inhibition zone (IZ) [mm] |
| --- | --- |
| N#Cc1ccc(Nc2nc(Oc3ccnc4ccccc34)nc(N3CCN(c4ccccn4)CC3)n2)cc1C(F)(F)F | 16 |

What follows are compounds tested on Candida albicans (assay: Antifungal activity against 10^5 CFU/mL Candida albicans MTCC 183 after 48 hrs by agar streak dilution method). Settings: MTCC 183, 48 h.
Assay type: functional
Summary of the method: as §3

| SMILES | MIC [µg/mL] |
| --- | --- |
| N#Cc1ccc(Nc2nc(Oc3ccnc4ccccc34)nc(N3CCN(c4ccccn4)CC3)n2)cc1C(F)(F)F | 100 (≈ 176 µM) |

These compounds were tested on Candida albicans (assay: Antifungal activity against 10^5 CFU/mL Candida albicans MTCC 183 after 48 hrs by disc diffusion technique). Settings: not given.
Assay type: functional

| SMILES | inhibition zone (IZ) [mm] |
| --- | --- |
| N#Cc1ccc(Nc2nc(Oc3ccnc4ccccc34)nc(N3CCN(c4ccccn4)CC3)n2)cc1C(F)(F)F | 13 |

What follows are compounds tested on Staphylococcus aureus (assay: Antibacterial activity against 10^5 CFU/mL Staphylococcus aureus MTCC 96 after 24 hrs by agar streak dilution method). Settings: MTCC 96, 24 h.
Assay type: functional
Summary of the method: as §1

| SMILES | MIC [µg/mL] |
| --- | --- |
| N#Cc1ccc(Nc2nc(Oc3ccnc4ccccc34)nc(N3CCN(c4ccccn4)CC3)n2)cc1C(F)(F)F | 100 (≈ 176 µM) |
